Screening data: PubChem, several laboratories
Only some compounds are listed: those with a hit (about 3.7% of all), similar ones and a draw of the others.
bCat nuc transl – alters nuclear translocation of beta-catenin in HeLa cells; immunofluorescence imaging; nuclear translocation activity, % at 5 µM; 190,000 compounds, 0.3% hits;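 active = nuclear translocation activity above 50% at 5 µM, with a well cell count of 50 or more; inconclusive = wells under 50 cells across six images, flagged as toxic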;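 also: per-cell ratio of nuclear to cytoplasmic median beta-catenin stain intensity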
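System: Human HeLa cells, endogenous beta-catenin | Compound dosing: 5 µM primary, 0.02–20 µM confirmation | Timing: 24 h compound exposure at 37°C, 5% CO2 | Measured by: Fluorescence imaging of beta-catenin antibody stain plus DAPI | Read-out basis: % activation of per-cell nuclear versus cytoplasmic median beta-catenin signal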
Redox H2O2 prof – compounds producing H2O2 with reducing agent – biochemical, NIH compound library profiling, artefact control for MLSCN library redox annotation, primary screen. DTT-dependent redox cycling H2O2, phenol red/HRP absorbance; 100% = 100 µM peroxide control, 0% = buffer. activation, % at 10 µM. 200,000 compounds, 0.03% hits. AID 878;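 active = activation of at least 50% relative to the plate's high and low controls in the primary single-dose screen; inactive = activation below 50%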;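 also: compound incubated with DTT at 0.8 mM final as the reducing agent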
ROMK primary – human ROMK K+ channel modulation, primary screen; 130,000 compounds, 2% hits; Tet-inducible ROMK, thallium flux fluorescence; actives lie on both sides; P48048; B-score at 10 µM;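 active = signal ratio slope over the read window, or its plate-corrected B-score, at least 3 SD from the plate mean, either direction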;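 also: B-score of the F/F0 ratio slope over 7 to 12 s after thallium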
Cl transport mod – modulates chloride dependent transport by human KCC2; Q9H2X9; 190,000 compounds, 2.2% hits; AID 1456; KCC2 cells, thallium flux FluoZin-2 fluorescence; B-score of Tl+ flux slope (higher = more flux/activation; lower = inhibition) at 10 µM;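 active = thallium flux slope and its plate-corrected score both differing from the plate sample mean at a set confidence after two filtering rounds, in either direction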;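 also: slope of fluorescence scaled to starting intensity during 10 to 20 s after thallium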
Target sequence (Q9H2X9 whole entry, looked up): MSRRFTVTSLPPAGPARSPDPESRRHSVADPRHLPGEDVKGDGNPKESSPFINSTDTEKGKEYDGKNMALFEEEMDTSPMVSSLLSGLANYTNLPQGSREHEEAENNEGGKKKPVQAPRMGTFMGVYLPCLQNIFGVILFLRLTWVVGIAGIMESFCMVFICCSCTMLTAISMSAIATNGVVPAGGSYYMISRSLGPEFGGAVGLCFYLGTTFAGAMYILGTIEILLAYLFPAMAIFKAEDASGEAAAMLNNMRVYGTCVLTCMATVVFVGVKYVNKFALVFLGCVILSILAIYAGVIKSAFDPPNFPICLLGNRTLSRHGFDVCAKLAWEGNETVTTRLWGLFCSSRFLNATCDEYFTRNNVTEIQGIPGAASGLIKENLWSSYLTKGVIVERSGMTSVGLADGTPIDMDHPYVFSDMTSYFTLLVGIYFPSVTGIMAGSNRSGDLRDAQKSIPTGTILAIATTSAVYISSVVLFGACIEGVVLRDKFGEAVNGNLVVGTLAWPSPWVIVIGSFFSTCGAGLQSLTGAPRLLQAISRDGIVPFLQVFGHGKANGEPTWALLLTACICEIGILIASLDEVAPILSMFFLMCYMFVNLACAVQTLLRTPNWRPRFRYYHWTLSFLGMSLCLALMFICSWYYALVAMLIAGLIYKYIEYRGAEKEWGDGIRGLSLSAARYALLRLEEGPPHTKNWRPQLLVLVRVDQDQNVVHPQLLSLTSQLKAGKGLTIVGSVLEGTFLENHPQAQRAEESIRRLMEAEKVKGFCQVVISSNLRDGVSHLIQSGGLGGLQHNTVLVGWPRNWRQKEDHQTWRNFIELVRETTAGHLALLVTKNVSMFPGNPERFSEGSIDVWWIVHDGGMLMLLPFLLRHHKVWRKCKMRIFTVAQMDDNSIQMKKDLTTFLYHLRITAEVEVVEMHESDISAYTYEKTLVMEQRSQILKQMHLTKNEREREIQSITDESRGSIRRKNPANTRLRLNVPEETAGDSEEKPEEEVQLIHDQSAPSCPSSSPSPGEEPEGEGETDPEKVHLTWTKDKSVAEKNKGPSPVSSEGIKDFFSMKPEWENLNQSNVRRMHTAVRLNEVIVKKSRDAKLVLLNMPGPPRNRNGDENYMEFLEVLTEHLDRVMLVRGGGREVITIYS
MT stabilize HCS – stabilizes microtubules in HeLa cells; HeLa tubulin immunostaining HCS, 24 h; share of cells brighter than vehicle mean+2SD; % tubulin-high responders, % at 10 µM; 200,000 compounds, 0.83% hits;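 active = plate Z-score above 3 for both tubulin-high and condensed-nucleus cell shares, with cell loss under 80%, at 10 µM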;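 also: anti alpha tubulin signal scored within the nucleus-defined area of each cell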
ROMK hit retest – retested hit modulating human ROMK potassium channel; shares compounds with ROMK primary; ROMK thallium flux, fluorescence ratio; hits give low values; normalized thallium flux (F/F0 slope) at 10 µM; 3,000 compounds, 54% hits;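 active = Flux at 10 µM at least 3 SD below or above vehicle control mean in one or both replicates; inconclusive = no clear call, values can overlap the other calls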
A number is an active result.

What do the screens show for `CCOC(=O)c1cc(CC)sc1NC(=O)c1ccc(N2CCOCC2)c([N+](=O)[O-])c1`?
bCat nuc transl: inactive; Redox H2O2 prof: inactive; MT stabilize HCS: inactive

Results for Cc1noc(NS(=O)(=O)c2ccc(N/C=C\C(=O)c3ccc(Br)cc3)cc2)c1C ?
bCat nuc transl: inactive; Redox H2O2 prof: inactive; ROMK primary: 6; Cl transport mod: inactive; MT stabilize HCS: inactive; ROMK hit retest: 0.099

Results for O=C(CC1C(=O)NCCN1CC1CCCCC1)NCCc1ccc(F)cc1 (stereo not drawn) ?
bCat nuc transl: inactive; Redox H2O2 prof: inactive; ROMK primary: inactive; Cl transport mod: inactive; MT stabilize HCS: inactive

What do the screens show for `CC(C)N(C(=O)C[n+]1ccsc1N)c1ccccc1`?
bCat nuc transl: inactive; Redox H2O2 prof: inactive; ROMK primary: inactive; Cl transport mod: inactive; MT stabilize HCS: inactive

What do the screens show for `Cc1ccc(S(=O)(=O)NC(CC(=O)NCc2ccco2)c2ccco2)cc1` (stereo not drawn)?
bCat nuc transl: inactive; Redox H2O2 prof: inactive; ROMK primary: 2.8; MT stabilize HCS: inactive; ROMK hit retest: inconclusive

How did COc1ccc2c(c1OC)C(=O)OC2Nc1nc(-c2cc3ccccc3oc2=O)cs1 (stereo not drawn) do in these assays?
bCat nuc transl: inactive; Redox H2O2 prof: inactive; Cl transport mod: inactive; MT stabilize HCS: inactive; ROMK hit retest: 0.04

What do the screens show for `COc1ccc(CNC(=O)C/C(C)=N/NC(=O)COc2ccc(Br)cc2)cc1`?
bCat nuc transl: inactive; Redox H2O2 prof: inactive; ROMK primary: inactive; MT stabilize HCS: inactive

How did Cc1cccc(C)c1NC(=O)C[N+](C)(C)CC(O)COc1cccc2ccccc12 (stereo not drawn) do in these assays?
bCat nuc transl: inactive; Redox H2O2 prof: inactive; ROMK primary: inactive; Cl transport mod: inactive; MT stabilize HCS: inactive

What do the screens show for `CC1(C)NC(=O)N(CCCCOc2ccc(Cl)cc2)C1=O`?
bCat nuc transl: inactive; Redox H2O2 prof: inactive; ROMK primary: inactive; MT stabilize HCS: inactive

How did COc1ccc(-c2n[nH]c(C)c2-c2cscn2)c(O)c1 do in these assays?
bCat nuc transl: inactive; Cl transport mod: inactive

Results for c1ccc(-c2nnc3ccc(N4CCCC4)nn23)cc1 ?
bCat nuc transl: inactive; Redox H2O2 prof: inactive; Cl transport mod: inactive; MT stabilize HCS: inactive

What do the screens show for `CC(Oc1ccccc1)c1ccn[nH]1` (stereo not drawn)?
bCat nuc transl: inactive; Redox H2O2 prof: inactive; ROMK primary: inactive; Cl transport mod: inactive; MT stabilize HCS: inactive

What do the screens show for `CC1=C(C)CS(=O)N(S(=O)(=O)c2ccccc2)C1` (stereo not drawn)?
bCat nuc transl: inactive; Redox H2O2 prof: inactive; ROMK primary: -5.5; MT stabilize HCS: inactive; ROMK hit retest: 0.047

Results for CCc1cccc(NC(=O)CSC2=NS(=O)(=O)c3ccccc32)c1 ?
bCat nuc transl: inactive; Redox H2O2 prof: inactive; MT stabilize HCS: inactive; ROMK hit retest: 0.059

How did Cc1cc(C)nc(NCCC(=O)O)n1 do in these assays?
bCat nuc transl: inactive; Redox H2O2 prof: inactive; ROMK primary: inactive; Cl transport mod: inactive; MT stabilize HCS: inactive

How did COc1ccc(NC(=O)C(CC(=O)O)Cc2ccc(C)cc2)cc1 (stereo not drawn) do in these assays?
bCat nuc transl: inactive; Redox H2O2 prof: inactive; ROMK primary: inactive; Cl transport mod: inactive; MT stabilize HCS: inactive

How did NC(=O)CC[C@@H]1NC(=O)[C@@H]2CCCN2C(=O)c2cc([N+](=O)[O-])cc(I)c2NCCC[C@@H](C(N)=O)NC1=O do in these assays?
Redox H2O2 prof: inactive; ROMK primary: inactive; Cl transport mod: inactive; MT stabilize HCS: inactive

What do the screens show for `Cc1cc(NC(=O)C2CCCN2C(=O)Nc2c(C)cccc2C)ccc1-n1cnnn1` (stereo not drawn)?
bCat nuc transl: inactive; Redox H2O2 prof: inactive; ROMK primary: inactive; Cl transport mod: inactive; MT stabilize HCS: inactive

Results for N#C/C(=C/c1ccncc1)c1nc2ccccc2c(=O)[nH]1 ?
bCat nuc transl: inactive; ROMK primary: -6.62; Cl transport mod: inactive; ROMK hit retest: 0.042

Results for O=C(Nc1ccc(Br)cc1)C1CCCN1S(=O)(=O)c1cccs1 (stereo not drawn) ?
Redox H2O2 prof: inactive; ROMK primary: -3.3; Cl transport mod: inactive; MT stabilize HCS: inactive; ROMK hit retest: 0.061

Results for Cc1ccc(NC(=O)C(C)N2C(=O)c3ccccc3C2=O)nc1 (stereo not drawn) ?
bCat nuc transl: inactive; Redox H2O2 prof: inactive; ROMK primary: inactive; Cl transport mod: inactive; MT stabilize HCS: inactive

How did C=CCc1cccc(/C=N/NC(=O)CCC(=O)Nc2ccc(C)cc2)c1O do in these assays?
bCat nuc transl: inactive; Redox H2O2 prof: inactive; ROMK primary: inactive; Cl transport mod: inactive; MT stabilize HCS: inactive

How did COc1ccccc1CNC(=O)c1cc2c(=O)[nH]c3ccccc3c2n1C do in these assays?
bCat nuc transl: inactive; Redox H2O2 prof: inactive; ROMK primary: inactive; Cl transport mod: inactive; MT stabilize HCS: inactive

What do the screens show for `COc1cccc(C(=O)CSc2nnc(-c3cc(OC)cc(OC)c3)o2)c1`?
bCat nuc transl: inactive; Redox H2O2 prof: inactive; ROMK primary: 1.1; MT stabilize HCS: inactive; ROMK hit retest: inconclusive

What do the screens show for `COc1cc2[nH]c(=O)c(C(=O)NCCCN3CCOCC3)c(O)c2cc1OC`?
bCat nuc transl: inactive; Redox H2O2 prof: inactive; ROMK primary: inactive; Cl transport mod: inactive; MT stabilize HCS: inactive

What do the screens show for `COc1ccc(OC)c(C2=NOC(C(=O)NCCN3CCOCC3)C2)c1` (stereo not drawn)?
bCat nuc transl: inactive; Redox H2O2 prof: inactive; ROMK primary: inactive; MT stabilize HCS: inactive

How did Cc1cccc(N2C(=S)NC3c4ccccc4OC2(C)C3C(=O)N(C)C)c1 (stereo not drawn) do in these assays?
bCat nuc transl: inactive; Redox H2O2 prof: inactive; ROMK primary: -4.41; Cl transport mod: inactive; MT stabilize HCS: inactive; ROMK hit retest: 0.0635

Results for C=CCn1c(SCC#N)nc2ccccc2c1=O ?
bCat nuc transl: inactive; Redox H2O2 prof: inactive; Cl transport mod: inactive; MT stabilize HCS: inactive

How did O=C1N(Cc2cccc(Cl)c2)C[C@@H]2C[C@@H](c3cccc4cccnc34)N3CCC[C@@]123 do in these assays?
bCat nuc transl: inactive; Redox H2O2 prof: inactive; ROMK primary: inactive; Cl transport mod: inactive; MT stabilize HCS: inactive

How did O=[N+]([O-])c1ccc2nc(CCCc3nc4ccc([N+](=O)[O-])cc4[nH]3)[nH]c2c1 do in these assays?
bCat nuc transl: inactive; Redox H2O2 prof: inactive; ROMK primary: -6.9; MT stabilize HCS: inactive; ROMK hit retest: 0.027

How did N#C/C(=C\c1ccccc1)c1nc2ncccc2[nH]1 do in these assays?
bCat nuc transl: inactive; Redox H2O2 prof: inactive; ROMK primary: -2.54; Cl transport mod: inactive; MT stabilize HCS: inactive; ROMK hit retest: 0.0534

How did Cc1ccc(OCC(O)CN2CCN(CC(O)COC(C)C)CC2)c(C(C)(C)C)c1 (stereo not drawn) do in these assays?
bCat nuc transl: inactive; Redox H2O2 prof: inactive; ROMK primary: -3.7; Cl transport mod: inactive; MT stabilize HCS: inactive; ROMK hit retest: 0.062
